For 25 compounds, IC50, Ki and Mortality results are on record in ChEMBL document CHEMBL1139513, “Synthesis and structure-activity relationships of novel selective factor Xa inhibitors with a tetrahydroisoquinoline ring” (J Med Chem, 2005).

The target of one series is Coagulation factor X (Homo sapiens, UniProt P00742). The experiment in a line: Inhibitory concentration against human Coagulation factor X.
A further series deals with Prothrombin (Homo sapiens, UniProt P00734). The experiment in a line: Inhibitory concentration against human Coagulation factor II (thrombin).
The target of the next series is Plasminogen (Homo sapiens, UniProt P00747). As to the kind of experiment: Inhibitory concentration against human Plasmin. The essentials:
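Plasmin assay, human enzyme at 0.02 U/mL as added, preincubated 10 min at 37 °C with vehicle or compound at 12.5, 25 and 50 µM final. S-2403 was added at 0.125 and 0.25 mM final and incubated 10 min at 37 °C. Stopped with 60% acetic acid; A405 of p-nitroaniline.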

In the next series the target is Trypsin (Homo sapiens, UniProt P07477+P07478+P35030). As to the kind of experiment: Inhibitory concentration against human Trypsin. The format is protein assay. The method in brief:
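Human trypsin (5 U/mL as added) preincubated 10 min at 37 °C with vehicle or compound at 50, 100 and 200 µM final. S-2222 was added at 0.125 and 0.25 mM final and incubated 10 min at 37 °C. Stopped with 60% acetic acid; p-nitroaniline read at 405 nm.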

Series [1] is described as follows: Number of mice died after 1 day upon i.v. administration at 10 mg/kg into tail vein out of 3 animals tested. The format is ADME, organism-based. On the set-up: dose 10 mg/kg, route intravenous. As to conditions: mouse, in vivo, iv, 24 h. The essentials: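 Male ICR mice given a single 10 mg/kg bolus into the tail vein. Result is expressed as deaths per animals tested.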

Chain of Coagulation factor X (P00742 41-179 limits assumed): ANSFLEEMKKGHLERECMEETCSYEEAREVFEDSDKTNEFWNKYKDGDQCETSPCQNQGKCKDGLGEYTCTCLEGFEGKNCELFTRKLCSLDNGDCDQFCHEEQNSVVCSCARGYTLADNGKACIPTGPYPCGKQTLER
Chain of Coagulation factor X (P00742 235-488 limits assumed): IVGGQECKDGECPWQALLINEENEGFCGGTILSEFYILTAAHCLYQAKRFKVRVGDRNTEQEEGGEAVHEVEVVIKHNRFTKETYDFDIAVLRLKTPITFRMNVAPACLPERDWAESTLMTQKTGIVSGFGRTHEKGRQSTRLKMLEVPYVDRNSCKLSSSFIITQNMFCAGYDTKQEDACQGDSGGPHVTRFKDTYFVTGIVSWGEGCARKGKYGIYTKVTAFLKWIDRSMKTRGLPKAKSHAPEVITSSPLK
Chain of Plasminogen (P00747 97-580 limits assumed): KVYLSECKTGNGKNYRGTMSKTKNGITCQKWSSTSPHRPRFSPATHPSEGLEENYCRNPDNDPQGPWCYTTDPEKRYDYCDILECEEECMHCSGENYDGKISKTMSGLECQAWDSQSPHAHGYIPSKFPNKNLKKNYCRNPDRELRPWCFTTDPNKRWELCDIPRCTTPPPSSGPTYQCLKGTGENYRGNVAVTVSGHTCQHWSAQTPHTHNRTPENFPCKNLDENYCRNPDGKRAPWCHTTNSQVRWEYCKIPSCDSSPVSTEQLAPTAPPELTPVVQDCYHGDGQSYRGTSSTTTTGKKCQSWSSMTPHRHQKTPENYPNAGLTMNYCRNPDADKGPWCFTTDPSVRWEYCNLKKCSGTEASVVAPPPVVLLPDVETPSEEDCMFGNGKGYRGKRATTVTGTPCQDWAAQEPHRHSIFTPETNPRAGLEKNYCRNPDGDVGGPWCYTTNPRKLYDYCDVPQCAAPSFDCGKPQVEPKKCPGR
Chain of Plasminogen (P00747 581-810 limits assumed): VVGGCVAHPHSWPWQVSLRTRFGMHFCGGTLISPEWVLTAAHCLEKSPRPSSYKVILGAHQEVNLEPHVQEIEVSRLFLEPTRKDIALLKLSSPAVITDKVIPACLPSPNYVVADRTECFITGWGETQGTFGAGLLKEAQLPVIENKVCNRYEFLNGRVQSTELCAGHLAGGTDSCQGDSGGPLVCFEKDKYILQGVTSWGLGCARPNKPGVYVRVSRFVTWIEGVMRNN

For `N=C(N)N1CCc2ccc(S(=O)(=O)CC3(C(=O)O)CCN(c4ccncc4)CC3)cc2C1`, the IC50 is 5440 nM at Coagulation factor X and above 10 µM against Prothrombin.

With `CC(=N)N1CC[C@H](Oc2ccc([C@H](Cc3ccc4ccc(C(=N)N)cc4c3)C(=O)O)cc2)C1.Cl` [DX-9065A HYDROCHLORIDE HYDRATE], the inhibitory constant (Ki) on Plasminogen was 23 µM; on Trypsin it was 0.62 µM.

Regarding `Cl.Cl.N=C(N)N1CCc2ccc(OCC3CCN(c4ccncc4)CC3)cc2C1`, in series [1], the Mortality turned out to be 3. The IC50 at Coagulation factor X was determined as 56 nM.

With `N=C(N)N1CCc2ccc(OCC3CCNCC3)cc2C1`, the IC50 against Coagulation factor X was 3340 nM; against Prothrombin it was above 10 µM.

Consider `CC(=N)N1CCC(COc2ccc3c(c2)CN(C(=N)N)CC3)CC1.Cl.Cl`, for which, in series [1], the Mortality came out at 3. Besides, the IC50 against Coagulation factor X was 510 nM.

Regarding `Cc1cc(N2CCC(COc3ccc4c(c3)CN(C(=N)N)CC4)(C(=O)O)CC2)ccn1.Cl.Cl`, the Mortality in series [1] was found to be 0. At Coagulation factor X, this compound yielded an IC50 of 230 nM.

As to `Cl.Cl.N=C(N)N1CCc2ccc(OCC3(C(=O)O)CCN(c4ccncc4)CC3)cc2C1`, the Mortality in series [1] is listed as 0.

In the case of `N=C(N)N1CCc2ccc(OCC3CCN(Cc4ccccc4N)CC3)cc2C1`, the results for the IC50 on Coagulation factor X and on Prothrombin were 3250 nM and above 10 µM, respectively.

The compound `N=C(N)N1CCc2ccc(OCCC3(C(=O)O)CCN(c4ccncc4)CC3)cc2C1` had an IC50 against Coagulation factor X of 230 nM. In other words, the sub-micromolar range.

As for `CC(=O)N1CCC(COc2ccc3c(c2)CN(C(=N)N)CC3)CC1`, the IC50 on Prothrombin is above 10 µM.

In series [1], `CCOC(=O)C1(COc2ccc3c(c2)CN(C(=N)N)CC3)CCN(c2ccncc2)CC1.Cl.Cl` displayed a Mortality of 3. At Coagulation factor X, this compound yielded an IC50 of 74 nM.

In turn, `COC(=O)c1cnccc1N1CCC(COc2ccc3c(c2)CN(C(=N)N)CC3)CC1.Cl.Cl` showed a Mortality in series [1] of 3. The midpoint of inhibition at Coagulation factor X, the IC50, lay at 270 nM.

As for `N=C(N)c1ccc2ccc(OCC3(C(=O)O)CCN(c4ccncc4)CC3)cc2c1`, the IC50 against Coagulation factor X is 510 nM; on Prothrombin, above 10 µM.

`N=C(N)N1CCc2ccc(S(=O)(=O)NC3(C(=O)O)CCN(c4ccncc4)CC3)cc2C1` gave an IC50 at Prothrombin above 10 µM.

On to `Cl.Cl.Cl.N=C(N)N1CCc2ccc(OCC3CCN(Cc4ccncc4)CC3)cc2C1`, for which the Mortality in series [1] stood at 3.

As for `N=C(N)N1CCc2ccc(OCC3CCN(Cc4cccc(N)c4)CC3)cc2C1`, the IC50 on Coagulation factor X is 4060 nM; against Prothrombin, above 10 µM.

For the compound `CCOC(=O)CCc1cnccc1N1CCC(COc2ccc3c(c2)CN(C(=N)N)CC3)CC1.Cl.Cl`, the Mortality in series [1] was found to be 3. The IC50 was 190 nM against Coagulation factor X and above 10 µM on Prothrombin.

In turn, `Cl.Cl.N=C(N)N1CCc2ccc(OCC3(C(=O)O)CCN(c4ccncn4)CC3)cc2C1` showed a Mortality in series [1] of 0. In addition, the concentration for half-maximal inhibition (IC50) against Coagulation factor X was 120 nM.

`Cl.Cl.N=C(N)N1CCc2ccc(OCC3CCN(c4ccncc4CCC(=O)O)CC3)cc2C1` had a Mortality in series [1] of 0. The compound further returned an IC50 on Coagulation factor X of 160 nM.

Consider `Cl.Cl.N=C(N)N1CCc2ccc(OCC3CCN(c4ccncc4C(=O)O)CC3)cc2C1`, for which, in series [1], the Mortality stood at 0. Besides, the half-maximal inhibitory concentration (IC50) was 1980 nM against Coagulation factor X and above 10 µM at Prothrombin.

The compound `Cl.Cl.N=C(N)N1CCc2ccc(OCC3CCN(c4ccnc5ccccc45)CC3)cc2C1` registered a Mortality in series [1] of 3. Besides, the IC50 on Coagulation factor X is 420 nM.

Consider `N=C(N)N1CCCc2ccc(OCC3(C(=O)O)CCN(c4ccncc4)CC3)cc2C1`, for which the values for the IC50 at Coagulation factor X and against Prothrombin were above 10000 nM and above 10 µM, respectively.

Take `N=C(N)N1CCc2ccc(OCC3CCN(Cc4ccccn4)CC3)cc2C1`: the IC50 is 1350 nM against Coagulation factor X and above 10 µM against Prothrombin.

`N=C(N)N1CCc2ccc(SCC3(C(=O)O)CCN(c4ccncc4)CC3)cc2C1` displayed a half-maximal inhibitory concentration (IC50) against Coagulation factor X of 390 nM.

On Coagulation factor X, `CCOC(=O)C1(COc2ccc3c(c2)CN(C(=N)N)CC3)CCN(c2cc[n+](C)cc2)CC1` yielded a 50% inhibitory concentration (IC50) of 1130 nM.
